Assay results published in ChEMBL document CHEMBL5724801, “EUbOPEN Chemogenomics Library - Multiplex” (2024).
Where “and” joins values, the source holds several entries; their conditions need not be identical. Identical values can stand only once.

Test system: HEK-293T
Experiment: Multiplex assay against HEK293T
Type: toxicity, cell-based
Conditions: human
Outline: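 Cells were classed with CellPathfinder machine-learning gating, first as Hoechst high-intensity objects or normal cells, then (normal cells) as healthy, pyknosed or fragmented nuclei, and finally (pyknosed cells) as mitotic or apoptotic. Staining of live cells at seeding used Hoechst33342, BioTracker Green Microtubule Cytoskeleton Dye, MitoTracker Red and Annexin V Alexa Fluor 680, with imaging on a CQ1 microscope at 37°C and 5% CO2 after compound addition. Tubulin, mitochondrial-mass and membrane-permeability phenotypes are per cents of healthy-nucleus cells.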

[1] = 12 h, 1 µM, compound concentration 1 uM
[2] = 12 h, 10 µM, compound concentration 10 uM
[3] = 24 h, 1 µM, compound concentration 1 uM
[4] = 24 h, 10 µM, compound concentration 10 uM
[5] = 48 h, 1 µM, compound concentration 1 uM
[6] = 48 h, 10 µM, compound concentration 10 uM

Compound: COCCn1c(C)c(C)s/c1=N\C(=O)C1C(C)(C)C1(C)C
- Population Apoptotic (%) [1]: 37% and 41%
- Population Fragmented Nuclei (%) [1]: 10% and 5%
- Population Healthy Nuclei (%) [1]: 77% and 82%
- Population Hoechst High Intensity Objects (%) [1]: 6% and 4%
- Population Membrane Permeable-Phenotype (%) [1]: 0%
- Population Mitochondria Different-Phenotype (%) [1]: 45% and 77%
- Population Mitotic Cells (%) [1]: 62% and 58%
- Population Normal (%) [1]: 93% and 95%
- Population Pyknosed Nuclei (%) [1]: 12%
- Population Tubulin-Different-Phenotype (%) [1]: 29% and 26%
- Total Cell Count [1]: 335 and 304
- Population Apoptotic (%) [2]: 77% and 53%
- Population Healthy Nuclei (%) [2]: 52% and 75%
- Population Hoechst High Intensity Objects (%) [2]: 18% and 11%
- Population Membrane Permeable-Phenotype (%) [2]: 0%
- Population Mitochondria Different-Phenotype (%) [2]: 91% and 72%
- Population Mitotic Cells (%) [2]: 22% and 46%
- Population Normal (%) [2]: 81% and 88%
- Population Pyknosed Nuclei (%) [2]: 13% and 16%
- Population Tubulin-Different-Phenotype (%) [2]: 67% and 38%
- Population Apoptotic (%) [3]: 19% and 35%
- Population Fragmented Nuclei (%) [3]: 7% and 8%
- Population Healthy Nuclei (%) [3]: 81%
- Population Hoechst High Intensity Objects (%) [3]: 4% and 7%
- Population Membrane Permeable-Phenotype (%) [3]: 0%
- Population Mitochondria Different-Phenotype (%) [3]: 26% and 47%
- Population Mitotic Cells (%) [3]: 80% and 64%
- Population Normal (%) [3]: 95% and 92%
- Population Pyknosed Nuclei (%) [3]: 11% and 10%
- Population Tubulin-Different-Phenotype (%) [3]: 20% and 17%
- Total Cell Count [3]: 447 and 383
- Population Apoptotic (%) [4]: 71% and 45%
- Population Fragmented Nuclei (%) [4]: 30% and 11%
- Population Healthy Nuclei (%) [4]: 61% and 75%
- Population Hoechst High Intensity Objects (%) [4]: 15% and 7%
- Population Membrane Permeable-Phenotype (%) [4]: 0%
- Population Mitochondria Different-Phenotype (%) [4]: 53% and 62%
- Population Mitotic Cells (%) [4]: 28% and 54%
- Population Normal (%) [4]: 84% and 92%
- Population Pyknosed Nuclei (%) [4]: 8% and 13%
- Population Tubulin-Different-Phenotype (%) [4]: 36% and 30%
- Population Apoptotic (%) [5]: 20% and 45%
- Population Fragmented Nuclei (%) [5]: 13% and 11%
- Population Healthy Nuclei (%) [5]: 75% and 81%
- Population Hoechst High Intensity Objects (%) [5]: 3%
- Population Membrane Permeable-Phenotype (%) [5]: 0%
- Population Mitochondria Different-Phenotype (%) [5]: 22% and 31%
- Population Mitotic Cells (%) [5]: 79% and 55%
- Population Normal (%) [5]: 96% and 97%
- Population Pyknosed Nuclei (%) [5]: 11% and 7%
- Population Tubulin-Different-Phenotype (%) [5]: 14% and 12%
- Total Cell Count [5]: 649 and 567
- Population Apoptotic (%) [6]: 60% and 38%
- Population Fragmented Nuclei (%) [6]: 18% and 13%
- Population Healthy Nuclei (%) [6]: 73% and 79%
- Population Hoechst High Intensity Objects (%) [6]: 2% and 4%
- Population Membrane Permeable-Phenotype (%) [6]: 2% and 0%
- Population Mitochondria Different-Phenotype (%) [6]: 30% and 46%
- Population Mitotic Cells (%) [6]: 40% and 61%
- Population Normal (%) [6]: 97% and 95%
- Population Pyknosed Nuclei (%) [6]: 8% and 6%
- Population Tubulin-Different-Phenotype (%) [6]: 31% and 24%
- Total Cell Count [6]: 191 and 493

Compound: N#Cc1cc(F)cc(-c2nc(-c3ccc(F)cn3)no2)c1
- Population Apoptotic (%) [1]: 38% and 64%
- Population Fragmented Nuclei (%) [1]: 10% and 6%
- Population Healthy Nuclei (%) [1]: 76% and 77%
- Population Hoechst High Intensity Objects (%) [1]: 5% and 8%
- Population Membrane Permeable-Phenotype (%) [1]: 0%
- Population Mitochondria Different-Phenotype (%) [1]: 41% and 55%
- Population Mitotic Cells (%) [1]: 61% and 36%
- Population Normal (%) [1]: 95% and 91%
- Population Pyknosed Nuclei (%) [1]: 12% and 15%
- Population Tubulin-Different-Phenotype (%) [1]: 25% and 22%
- Total Cell Count [1]: 280 and 342
- Population Apoptotic (%) [2]: 45%
- Population Fragmented Nuclei (%) [2]: 10% and 8%
- Population Healthy Nuclei (%) [2]: 73% and 77%
- Population Hoechst High Intensity Objects (%) [2]: 4% and 10%
- Population Membrane Permeable-Phenotype (%) [2]: 0%
- Population Mitochondria Different-Phenotype (%) [2]: 51% and 61%
- Population Mitotic Cells (%) [2]: 55% and 54%
- Population Normal (%) [2]: 95% and 89%
- Population Pyknosed Nuclei (%) [2]: 16% and 13%
- Population Tubulin-Different-Phenotype (%) [2]: 29% and 22%
- Total Cell Count [2]: 383 and 269
- Population Apoptotic (%) [3]: 43% and 48%
- Population Fragmented Nuclei (%) [3]: 9% and 7%
- Population Healthy Nuclei (%) [3]: 77% and 82%
- Population Hoechst High Intensity Objects (%) [3]: 6% and 7%
- Population Membrane Permeable-Phenotype (%) [3]: 0%
- Population Mitochondria Different-Phenotype (%) [3]: 19% and 36%
- Population Mitotic Cells (%) [3]: 56% and 51%
- Population Normal (%) [3]: 93% and 92%
- Population Pyknosed Nuclei (%) [3]: 12% and 9%
- Population Tubulin-Different-Phenotype (%) [3]: 12% and 15%
- Total Cell Count [3]: 353 and 463
- Population Apoptotic (%) [4]: 41% and 39%
- Population Fragmented Nuclei (%) [4]: 10%
- Population Healthy Nuclei (%) [4]: 74% and 79%
- Population Hoechst High Intensity Objects (%) [4]: 4% and 8%
- Population Membrane Permeable-Phenotype (%) [4]: 0%
- Population Mitochondria Different-Phenotype (%) [4]: 34% and 40%
- Population Mitotic Cells (%) [4]: 58% and 60%
- Population Normal (%) [4]: 95% and 91%
- Population Pyknosed Nuclei (%) [4]: 14% and 9%
- Population Tubulin-Different-Phenotype (%) [4]: 18% and 12%
- Total Cell Count [4]: 479 and 363
- Population Apoptotic (%) [5]: 35% and 27%
- Population Fragmented Nuclei (%) [5]: 15% and 11%
- Population Healthy Nuclei (%) [5]: 77% and 81%
- Population Hoechst High Intensity Objects (%) [5]: 1% and 0%
- Population Membrane Permeable-Phenotype (%) [5]: 1%
- Population Mitochondria Different-Phenotype (%) [5]: 16% and 18%
- Population Mitotic Cells (%) [5]: 64% and 72%
- Population Normal (%) [5]: 98% and 99%
- Population Pyknosed Nuclei (%) [5]: 6%
- Population Tubulin-Different-Phenotype (%) [5]: 11% and 10%
- Total Cell Count [5]: 585 and 715
- Population Apoptotic (%) [6]: 39% and 48%
- Population Fragmented Nuclei (%) [6]: 16%
- Population Healthy Nuclei (%) [6]: 75% and 77%
- Population Hoechst High Intensity Objects (%) [6]: 1% and 4%
- Population Membrane Permeable-Phenotype (%) [6]: 1%
- Population Mitochondria Different-Phenotype (%) [6]: 18% and 22%
- Population Mitotic Cells (%) [6]: 60% and 51%
- Population Normal (%) [6]: 98% and 95%
- Population Pyknosed Nuclei (%) [6]: 8% and 5%
- Population Tubulin-Different-Phenotype (%) [6]: 9% and 11%
- Total Cell Count [6]: 643 and 501
